Measured values reported in ChEMBL document CHEMBL4270638, “Sulfonyl-containing phenyl-pyrrolyl pentane analogues: Novel non-secosteroidal vitamin D receptor modulators with favorable physicochemical properties, pharmacokinetic properties and anti-tumor activity” (Eur J Med Chem, 2018).
≈ marks a conversion by molar mass, not a printed value. Calls of active or inactive are those of the source. The calls are words filed in the database; no cut-off is given here.

How the values were obtained:
MCF7 [1] = test: Cell cycle arrest in human MCF7 cells expressing scrambled siRNA assessed as accumulation at G0/G1 phase at 1 uM after 24 hrs by propidium iodide staining based flow cytometry (reference value: 49.28%); type: functional
MCF7 [2] = test: Cell cycle arrest in human MCF7 cells expressing scrambled siRNA assessed as accumulation at G2/M phase at 1 uM after 24 hrs by propidium iodide staining based flow cytometry (reference value: 19.6%); type: functional
MCF7 [3] = test: Cell cycle arrest in human MCF7 cells expressing scrambled siRNA assessed as accumulation at S phase at 1 uM after 24 hrs by propidium iodide staining based flow cytometry (reference value: 29.79%); type: functional
MCF7 [4] = test: Cell cycle arrest in human MCF7 cells expressing VDR siRNA assessed as accumulation at G0/G1 phase at 1 uM after 24 hrs by propidium iodide staining based flow cytometry (reference value: 49.17%); type: functional
MCF7 [5] = test: Cell cycle arrest in human MCF7 cells expressing VDR siRNA assessed as accumulation at G2/M phase at 1 uM after 24 hrs by propidium iodide staining based flow cytometry (reference value: 17.57%); type: functional
MCF7 [6] = test: Cell cycle arrest in human MCF7 cells expressing VDR siRNA assessed as accumulation at S phase at 1 uM after 24 hrs by propidium iodide staining based flow cytometry (reference value: 32%); type: functional
MCF7 [7] = test: Induction of apoptosis in human MCF7 cells expressing scrambled siRNA assessed as live cells at 1 uM after 24 hrs by Annexin-V-FITC/propidium iodide staining based flow cytometry (reference value: 97.93%); type: functional
MCF7 [8] = test: Induction of apoptosis in human MCF7 cells expressing scrambled siRNA assessed as early apoptotic cells at 1 uM after 24 hrs by Annexin-V-FITC/propidium iodide staining based flow cytometry (reference value: 0.93%); type: functional
MCF7 [9] = test: Induction of apoptosis in human MCF7 cells expressing scrambled siRNA assessed as late apoptotic cells at 1 uM after 24 hrs by Annexin-V-FITC/propidium iodide staining based flow cytometry (reference value: 0.98%); type: functional
MCF7 [10] = test: Induction of apoptosis in human MCF7 cells expressing scrambled siRNA assessed as necrotic cells at 1 uM after 24 hrs by Annexin-V-FITC/propidium iodide staining based flow cytometry (reference value: 0.16%); type: functional
MCF7 [11] = test: Induction of apoptosis in human MCF7 cells expressing VDR siRNA assessed as live cells at 1 uM after 24 hrs by Annexin-V-FITC/propidium iodide staining based flow cytometry (reference value: 98.35%); type: functional
MCF7 [12] = test: Induction of apoptosis in human MCF7 cells expressing VDR siRNA assessed as early apoptotic cells at 1 uM after 24 hrs by Annexin-V-FITC/propidium iodide staining based flow cytometry (reference value: 0.49%); type: functional
MCF7 [13] = test: Induction of apoptosis in human MCF7 cells expressing VDR siRNA assessed as late apoptotic cells at 1 uM after 24 hrs by Annexin-V-FITC/propidium iodide staining based flow cytometry (reference value: 1.01%); type: functional
MCF7 [14] = test: Induction of apoptosis in human MCF7 cells expressing VDR siRNA assessed as necrotic cells at 1 uM after 24 hrs by Annexin-V-FITC/propidium iodide staining based flow cytometry (reference value: 0.15%); type: functional
MCF7 [15] = test: Antitumor activity against human MCF7 cells xenografted in Balb/c nude mouse assessed as increase in p21 expression at […], ip administered three times a week for three weeks starting from day 7 after tumor cell inoculation by immunohistochemical analysis; type: functional, organism-based
Summary of the method: (§1)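 Orthotopic MCF-7 fat-pad xenografts in nude mice, as above. Dosing ip three times weekly for three weeks. Tumours fixed 24 h in 4% neutral buffered paraformaldehyde, paraffin-embedded and cut at 5 µm. Sections dewaxed with antigen retrieval, peroxidase quenched with 3% H2O2 for 10 min, then immunostained for p21, p27 and Bax.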

MCF7 [16] = test: Antitumor activity against human MCF7 cells xenografted in Balb/c nude mouse assessed as increase in p27 expression at […], ip administered three times a week for three weeks starting from day 7 after tumor cell inoculation by immunohistochemical analysis; type: functional, organism-based; summary of the method: as §1
MCF7 [17] = test: Antitumor activity against human MCF7 cells xenografted in Balb/c nude mouse assessed as increase in Bax expression at […], ip administered three times a week for three weeks starting from day 7 after tumor cell inoculation by immunohistochemical analysis; type: functional, organism-based; summary of the method: as §1
Mus musculus [18] = test: Hypercalcemic effect in Balb/c nude mouse xenografted with human MCF7 cells assessed as effect on serum calcium level at 0.5 ug/kg, ip administered three times a week for three weeks starting from day 7 after tumor cell inoculation measured on day 27 (reference value: 0.6 umol/ml); settings: in vivo
Mus musculus [19] = test: Hypercalcemic effect in Balb/c nude mouse xenografted with human MCF7 cells assessed as effect on serum calcium level at 0.5 ug/kg, ip administered three times a week for three weeks starting from day 7 after tumor cell inoculation measured on day 17 during compound dosing (reference value: 0.6 umol/ml); settings: in vivo
BXPC-3 = test: Antiproliferative activity against human BxPC3 cells after 24 hrs by MTT assay; type: functional, cell-based; settings: BXPC-3, 24 h
MCF7 [20] = test: Antiproliferative activity against human MCF7 cells after 24 hrs by MTT assay; type: functional, cell-based; settings: MCF7, 24 h
PC-3 = test: Antiproliferative activity against human PC3 cells after 24 hrs by MTT assay; type: functional, cell-based; settings: PC-3, 24 h
Vitamin D3 receptor = target: T1, Vitamin D3 receptor (Homo sapiens, UniProt P11473); test: Displacement of fluormone VDR red from human full-length VDR after 4 hrs by fluorescence polarization assay
T1 sequence (P11473 whole entry): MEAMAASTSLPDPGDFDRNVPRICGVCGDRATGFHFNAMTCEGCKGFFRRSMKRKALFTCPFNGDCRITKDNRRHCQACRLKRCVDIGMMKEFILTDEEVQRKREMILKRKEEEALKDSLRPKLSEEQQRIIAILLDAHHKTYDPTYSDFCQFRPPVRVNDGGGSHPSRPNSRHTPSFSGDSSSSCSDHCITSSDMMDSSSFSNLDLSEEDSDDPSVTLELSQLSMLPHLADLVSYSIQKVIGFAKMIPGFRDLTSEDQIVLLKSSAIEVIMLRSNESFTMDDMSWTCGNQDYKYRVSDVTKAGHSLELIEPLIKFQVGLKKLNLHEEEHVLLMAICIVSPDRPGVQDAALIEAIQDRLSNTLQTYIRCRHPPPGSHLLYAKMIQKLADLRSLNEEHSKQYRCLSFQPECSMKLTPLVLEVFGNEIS

[21] = target: T2, Retinoic acid receptor RXR-alpha/Vitamin D3 receptor (Homo sapiens, UniProt P11473+P19793); test: Transactivation of recombinant human VDR/RXRalpha expressed in HEK293 cells after 24 hrs by Dual-luciferase reporter gene assay; type: cell-based
T2 sequence (P11473 whole entry): T1 sequence (P11473 whole entry)
T2 sequence (P19793 whole entry): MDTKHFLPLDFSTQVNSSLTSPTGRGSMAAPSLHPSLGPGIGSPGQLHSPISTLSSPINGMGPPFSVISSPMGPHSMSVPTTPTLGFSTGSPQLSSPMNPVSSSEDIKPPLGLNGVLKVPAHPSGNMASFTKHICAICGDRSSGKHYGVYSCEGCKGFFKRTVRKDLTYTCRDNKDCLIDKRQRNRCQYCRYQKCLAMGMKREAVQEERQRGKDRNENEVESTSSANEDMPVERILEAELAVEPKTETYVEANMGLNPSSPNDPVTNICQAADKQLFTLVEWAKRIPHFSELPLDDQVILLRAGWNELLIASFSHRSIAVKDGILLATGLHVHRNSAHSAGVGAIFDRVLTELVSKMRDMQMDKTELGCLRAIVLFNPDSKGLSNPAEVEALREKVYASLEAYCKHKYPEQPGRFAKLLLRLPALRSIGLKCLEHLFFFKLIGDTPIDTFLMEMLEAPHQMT

MCF7 [22] = test: Antiproliferative activity against human MCF7 cells expressing VDR siRNA assessed as reduction in BrdU incorporation after 16 hrs by ELISA; type: functional, cell-based; settings: MCF7, 16 h
[23] = Solubility of the compound in water at pH 7.4 by HPLC method; type: physicochemical
Summary of the method: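 Aqueous solubility measured at pH 7.4, with samples quantified by HPLC.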

[24] = Half life in rat liver microsomes in presence of NADPH by HPLC method; type: ADME, microsome
Summary of the method: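 Compounds incubated with rat liver microsomes plus NADPH. Remaining compound quantified by HPLC at 0, 5, 10, 20, 30, 45, 60 and 90 min, and half-life calculated.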

[25] = AUC in Sprague-Dawley rat at 5 mg/kg, iv by HPLC method; type: ADME, organism-based; settings: in vivo
Summary of the method: (§2)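 Male Sprague-Dawley rats, 180–220 g, n = 3 per group. Dosed iv at 5 mg/kg or ip at 20 mg/kg in ethanol/EL/saline (1:1:18). Plasma sampled at 0, 0.083, 0.167, 0.25, 0.5, 1, 2, 4, 8, 12 and 24 h and centrifuged 12000 rpm for 10 min. Plasma drug measured by HPLC; parameters by PK modelling; mean ± SD.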

[26] = Half life in Sprague-Dawley rat at 5 mg/kg, iv by HPLC method; type: ADME, organism-based; settings: in vivo; summary of the method: as §2
[27] = Mean residence time in Sprague-Dawley rat at 5 mg/kg, iv by HPLC method; type: ADME, organism-based; settings: in vivo; summary of the method: as §2
[28] = Clearance in Sprague-Dawley rat at 5 mg/kg, iv by HPLC method; type: ADME, organism-based; settings: in vivo; summary of the method: as §2
[29] = AUC in Sprague-Dawley rat at 20 mg/kg, ip by HPLC method; type: ADME, organism-based; settings: in vivo; summary of the method: as §2
[30] = Half life in Sprague-Dawley rat at 20 mg/kg, ip by HPLC method; type: ADME, organism-based; settings: in vivo; summary of the method: as §2
[31] = Mean residence time in Sprague-Dawley rat at 20 mg/kg, ip by HPLC method; type: ADME, organism-based; settings: in vivo; summary of the method: as §2
[32] = Clearance in Sprague-Dawley rat at 20 mg/kg, ip by HPLC method; type: ADME, organism-based; settings: in vivo; summary of the method: as §2
[33] = Bioavailability in Sprague-Dawley rat at 20 mg/kg, ip by HPLC method; type: ADME, organism-based; settings: in vivo; summary of the method: as §2
MCF7 [34] = test: Antitumor activity against human MCF7 cells xenografted in Balb/c nude mouse assessed as reduction in tumor growth at 10 mg/kg, ip administered three times a week for three weeks starting from day 7 after tumor cell inoculation; type: functional, organism-based
Summary of the method: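 […] BALB/c-nu mice, 10 weeks old. 1×10^7 MCF-7 cells injected into the left fourth mammary fat pad; dosing began at about 50 mm3 tumour volume (day 7), n = 5 per group. Dosed ip at 10 mg/kg in ethanol/EL/saline 1:1:18, three times weekly for three weeks. Tumour volume by calipers = length × width² × 0.5; tumour weight and body weight recorded.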

| IC50 (BXPC-3) | IC50 (MCF7 [20]) | IC50 (PC-3) | solubility [23] | half-life [24] | SMILES | Activity (MCF7 [1]) | Activity (MCF7 [2]) | Activity (MCF7 [3]) | Activity (MCF7 [4]) | Activity (MCF7 [5]) | Activity (MCF7 [6]) | Activity (MCF7 [7]) | Activity (MCF7 [8]) | Activity (MCF7 [9]) | Activity (MCF7 [10]) | Activity (MCF7 [11]) | Activity (MCF7 [12]) | Activity (MCF7 [13]) | Activity (MCF7 [14]) | also measured |
| --- | --- | --- | --- | --- | --- | --- | --- | --- | --- | --- | --- | --- | --- | --- | --- | --- | --- | --- | --- | --- |
| – | – | – | – | – | C=C1/C(=C\C=C2/CCC[C@]3(C)[C@@H]([C@H](C)CCCC(C)(C)O)CC[C@@H]23)C[C@@H](O)C[C@@H]1O [CALCITRIOL] | 55.16% | 13.4% | 30.32% | 51.38% | 17.15% | 30.33% | 95% | 1.29% | 3.38% | 0.33% | 97.25% | 0.84% | 1.49% | 0.42% | Activity (MCF7 [15]): Active; Activity (MCF7 [16]): Active; Activity (MCF7 [17]): Active; Activity (Mus musculus [18]): 0.61 µmol/mL; Activity (Mus musculus [19]): 0.6 µmol/mL |
| 15.8 µM | 18.2 µM | 8.5 µM | 1.7 µg/mL (≈ 3.6 µM) | 0.429 h | CCn1c(C(=O)N[C@@H](C)CO)ccc1C(CC)(CC)c1ccc(OCC(O)C(C)(C)C)c(C)c1 (stereo not given in full) | 55.43% | 11.69% | 31.41% | 51.05% | 18.59% | 29.44% | 95.55% | 1.31% | 2.88% | 0.26% | 96.87% | 0.99% | 1.79% | 0.35% | IC50 (Vitamin D3 receptor): 0.115 µM; EC50 [21]: 0.00681 µM; IC50 (MCF7 [22]): > 50 µM; AUC [25]: 4650 ng·h/mL; half-life [26]: 2.89 h; MRT [27]: 5.54 h; clearance [28]: 18 mL/min; AUC [29]: 6040 ng·h/mL; half-life [30]: 3.47 h; MRT [31]: 5.5 h; CL/F [32]: 55.2 mL/min; bioavailability [33]: 32.5%; Activity (MCF7 [34]): Active |
| 4.11 µM | 4.64 µM | 9.54 µM | 198 µg/mL (≈ 418 µM) | 0.802 h | CCN(CC)CCNC(=O)c1cc(C(CC)(CC)c2ccc(OCSC)c(C)c2)cn1CC | 55.62% | 12.37% | 30.52% | 51.44% | 16.92% | 30.37% | 95.2% | 1.17% | 3.24% | 0.39% | 96.68% | 0.91% | 1.91% | 0.5% | – |
